B1: DNA polymerase alpha catalytic subunit (Homo sapiens), P09884 (protein)
chain: MAPVHGDDSLSDSGSFVSSRARREKKSKKGRQEALERLKKAKAGEKYKYEVEDFTGVYEEVDEEQYSKLVQARQDDDWIVDDDGIGYVEDGREIFDDDLEDDALDADEKGKDGKARNKDKRNVKKLAVTKPNNIKSMFIACAGKKTADKAVDLSKDGLLGDILQDLNTETPQITPPPVMILKKKRSIGASPNPFSVHTATAVPSGKIASPVSRKEPPLTPVPLKRAEFAGDDVQVESTEEEQESGAMEFEDGDFDEPMEVEEVDLEPMAAKAWDKESEPAEEVKQEADSGKGTVSYLGSFLPDVSCWDIDQEGDSSFSVQEVQVDSSHLPLVKGADEEQVFHFYWLDAYEDQYNQPGVVFLFGKVWIESAETHVSCCVMVKNIERTLYFLPREMKIDLNTGKETGTPISMKDVYEEFDEKIATKYKIMKFKSKPVEKNYAFEIPDVPEKSEYLEVKYSAEMPQLPQDLKGETFSHVFGTNTSSLELFLMNRKIKGPCWLEVKSPQLLNQPVSWCKVEAMALKPDLVNVIKDVSPPPLVVMAFSMKTMQNAKNHQNEIIAMAALVHHSFALDKAAPKPPFQSHFCVVSKPKDCIFPYAFKEVIEKKNVKVEVAATERTLLGFFLAKVHKIDPDIIVGHNIYGFELEVLLQRINVCKAPHWSKIGRLKRSNMPKLGGRSGFGERNATCGRMICDVEISAKELIRCKSYHLSELVQQILKTERVVIPMENIQNMYSESSQLLYLLEHTWKDAKFILQIMCELNVLPLALQITNIAGNIMSRTLMGGRSERNEFLLLHAFYENNYIVPDKQIFRKPQQKLGDEDEEIDGDTNKYKKGRKKAAYAGGLVLDPKVGFYDKFILLLDFNSLYPSIIQEFNICFTTVQRVASEAQKVTEDGEQEQIPELPDPSLEMGILPREIRKLVERRKQVKQLMKQQDLNPDLILQYDIRQKALKLTANSMYGCLGFSYSRFYAKPLAALVTYKGREILMHTKEMVQKMNLEVIYGDTDSIMINTNSTNLEEVFKLGNKVKSEVNKLYKLLEIDIDGVFKSLLLLKKKKYAALVVEPTSDGNYVTKQELKGLDIVRRDWCDLAKDTGNFVIGQILSDQSRDTIVENIQKRLIEIGENVLNGSVPVSQFEINKALTKDPQDYPDKKSLPHVHVALWINSQGGRKVKAGDTVSYVICQDGSNLTASQRAYAPEQLQKQDNLTIDTQYYLAQQIHPVVARICEPIDGIDAVLIATWLGLDPTQFRVHHYHKDEENDALLGGPAQLTDEEKYRDCERFKCPCPTCGTENIYDNVFDGSGTDMEPSLYRCSNIDCKASPLTFTVQLSNKLIMDIRRFIKKYYDGWLICEEPTCRNRTRHLPLQFSRTGPLCPACMKATLQPEYSDKSLYTQLCFYRYIFDAECALEKLTTDHEKDKLKKQFFTPKVLQDYRKLKNTAEQFLSRSGYSEVNLSKLFAGCAVKS

Tests used:
[1] = test system: CCRF-CEM; assay: Percent control of protein synthesis in CEM cells; assay type: functional, Homo sapiens
Outline: (§1)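 CEM cells (RPMI 1640, 10% FBS) incubated with 29 μM or 35 μM compound (± 10 μM dCF). [3H]thymidine, [3H]uridine or [3H]leucine added 30 min after drug; samples at 1, 2 and 4 h after label. Acid-precipitable radioactivity measured; RNA taken as total acid-precipitable minus alkali-stable/acid-precipitable (DNA) fraction. Expressed as percent of control; repeated twice.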

[2] = test system: CCRF-CEM; assay: Percent control of DNA synthesis in CEM cells; assay type: functional, Homo sapiens; outline: as §1
[3] = test system: CCRF-CEM; assay: Percent control of RNA synthesis in CEM cells; assay type: functional, Homo sapiens; outline: as §1
[4] = molecular target: T1, DNA polymerase alpha catalytic subunit (Homo sapiens, UniProt P09884); assay: Ability to inhibit the incorporation of dATP into DNA by DNA polymerase alpha
T1 sequence (P09884 whole entry): B1 chain
Outline: (§2)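 DNA polymerase α purified 52-fold from CEM cells (specific activity 120 nmol/mg/hr). 50 μL reactions: 50 mM Tris pH 8.0, 1 mg/mL BSA, 10 mM MgCl2, 1 mM DTT, 100 μg/mL activated DNA, 100 μM each dTTP and dCTP, 10 μM [3H]dGTP, dATP 0–100 μM. 1 h at 37 °C; TCA/ethanol-washed glass-fiber filters counted. Ki from slopes of Lineweaver–Burk lines vs inhibitor, three inhibitor concentrations.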

[5] = substrate: Nc1ncnc2c1ncn2[C@H]1C[C@H](O)[C@@H](COP(=O)(O)OP(=O)(O)OP(=O)(O)O)O1; assay: Km value with DNA polymerase alpha; assay type: functional; outline: as §2

Molecule	Control [1]	Control [2]	Control [3]	Ki [4]	Km [5]
CC(C)(C)C(=O)OCOP(=O)(OCOC(=O)C(C)(C)C)OC[C@H]1O[C@@H](n2nnc3c(N)ncnc32)C[C@H]1O.OC[C@H]1O[C@@H](n2cnc3c2NC=NC[C@H]3O)C[C@@H]1O	98%	11%	3%		
CC(C)(C)C(=O)OCOP(=O)(OCOC(=O)C(C)(C)C)OC[C@H]1O[C@@H](n2c(Br)nc3c(N)ncnc32)C[C@@H]1O	94%	53%	14%		
CC(C)(C)C(=O)OCOP(=O)(OCOC(=O)C(C)(C)C)OC[C@H]1O[C@@H](n2nnc3c(N)ncnc32)C[C@H]1O	95%	11%	3%	156 µM	
B1					4 µM
